Source: PubChem BioAssay (several laboratories)
Diaphorase inh = diaphorase inhibition or chemical oxidation counter-screen; diaphorase resazurin-to-resorufin fluorescence, NADH, 16 min; bacterial (C. kluyveri) enzyme, not human; inhibition, % at 20 µM; 190,000 tested, 0.69% active;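 active means primary screen inhibition at 20 µM above a set limit, cut at about 50% in these data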
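Assay system – diaphorase enzyme from Clostridium kluyveri · Amount – diaphorase 0.14 U/mL (working solution) · Times – reaction incubation of 16 min at room temperature · Controls – No-NADH positive control and DMSO neutral control · Signal – resorufin fluorescence 544/590 nm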
PMI act satM6P = increases human PMI activity with near-saturating mannose 6-phosphate. AID 1216. coupled PMI enzyme assay, resazurin fluorescence, 20 min; stronger effect = higher value; 1 = untreated enzyme, 0 = substrate-free blank. activation factor at 20 µM. 190,000 tested, 0.34% active;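 active means activation factor of 2 or more at 20 µM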
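test system = human PMI in coupled enzyme assay | medium = HEPES-buffered pH 7.4 with magnesium and detergent | also added = 1.0 mM mannose-6-phosphate substrate with 0.22 mM NADP+ | compound = 20 µM single dose | times = 20 min incubation at room temperature | measured by = resorufin fluorescence (Ex 544/Em 590 nm) from resazurin via diaphorase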
G6PDH CS = L. mesenteroides G6PDH inhibition counter-screen. 200,000 tested, 0.12% active. Purified L. mesenteroides G6PDH, diaphorase/resazurin coupled fluorescence, 45 min. inhibition, % at 5 µM; in the data active means inhibition above about 50%
ROMK primary = modulates human ROMK potassium channel activity; B-score at 10 µM; 130,000 tested, 2% active; P48048; Tet-inducible ROMK, thallium flux fluorescence; actives lie on both sides;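 active means signal ratio slope over the read window, or its plate-corrected B-score, at least 3 SD from the plate mean, either direction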;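 further: B-score of the F/F0 ratio slope over 7 to 12 s after thallium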
Target sequence (P48048 whole entry, looked up): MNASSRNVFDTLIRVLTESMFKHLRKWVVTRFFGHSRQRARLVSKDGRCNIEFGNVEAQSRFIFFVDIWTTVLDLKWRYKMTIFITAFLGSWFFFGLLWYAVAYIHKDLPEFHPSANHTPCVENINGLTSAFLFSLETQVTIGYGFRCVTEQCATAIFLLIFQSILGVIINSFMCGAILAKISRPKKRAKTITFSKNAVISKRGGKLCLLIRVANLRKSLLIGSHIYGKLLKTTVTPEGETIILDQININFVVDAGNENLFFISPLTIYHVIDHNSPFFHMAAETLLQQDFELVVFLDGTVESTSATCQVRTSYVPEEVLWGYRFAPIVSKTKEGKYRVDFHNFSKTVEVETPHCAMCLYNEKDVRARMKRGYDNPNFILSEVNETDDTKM
PMI act = activators of human phosphomannose isomerase | 190,000 tested, 0.005% active | activation factor at 20 µM | purified human PMI, coupled resazurin fluorescence, 20 min; stronger effect = higher value; 1 = vehicle control, 0 substrate-free wells | P34949 | AID 1214;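 active means activation factor of 2 or more at 20 µM, relative to plate controls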
Diaph act CS = diaphorase activation or chemical reduction counter-screen | Diaphorase/resazurin coupled assay, resorufin fluorescence, 16 min; stronger effect = higher value; 1 = vehicle wells, 0 = NADH-free wells | activation factor at 20 µM | 190,000 tested, 0.005% active;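 active means diaphorase activity raised at least twofold by the compound at 20 µM; inactive means activation factor below 2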
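Material: Purified diaphorase enzyme from Clostridium kluyveri | Buffer or medium: 50 mM HEPES pH 7.4 with 4.542 mM MgCl2, 0.005% Tween 20 | Times: 16 min enzyme reaction, ambient temperature | Signal: Red resorufin fluorescence at 544/590 nm excitation/emission | Measure: Increased resorufin signal from activators or reducing compounds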
ROMK hit retest = retested hit modulating human ROMK potassium channel; shares compounds with ROMK primary; ROMK thallium flux, fluorescence ratio; stronger effect = lower value; normalized thallium flux (F/F0 slope) at 10 µM; 3,000 tested, 54% active; AID 1917;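 active means Flux at 10 µM at least 3 SD below or above vehicle control mean in one or both replicates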
Hits are given with their value; . = inactive; ? = inconclusive; / = no result given. In the library only some 2.2% were active in any assay of this set; here they are far more common.

SMILES	Diaphorase inh	PMI act satM6P	G6PDH CS	ROMK primary	PMI act	Diaph act CS	ROMK hit retest
O=C(CCCOc1ccccc1)Nc1ccc(S(=O)(=O)Nc2ccccn2)cc1	.	.	.	.	.	.	/
O=C(COC(=O)c1ccc(NS(=O)(=O)c2cccs2)cc1O)Nc1nc2ccccc2s1	.	.	.	.	.	.	/
CCOC(=O)c1c(Cl)c(C)nn1-c1nc(OC)cc(OC)n1	.	.	.	.	.	.	/
Cc1ccccc1Nc1nc(N)nc(COC(=O)c2cccc(S(=O)(=O)NCc3ccccc3)c2)n1	.	.	.	-3.8	.	.	0.047
CCN(CC)CCOC(=O)c1ccc(NC(=O)c2ccc(Cl)c(S(=O)(=O)N3CCCCCC3)c2)cc1	.	.	.	.	.	.	.
CCOc1ccc(N(C(=O)Cn2nnc3ccccc32)C(C(=O)NC(C)(C)CC)c2cccn2C)cc1 (centres undefined)	.	.	.	/	.	.	/
CCc1cc2c3c(c1)C1(C(=O)N3C(C)(C)CC2C)C(C#N)=C(N)N2C(=C1C#N)Nc1ccccc12 (centres undefined)	.	.	.	/	.	.	/
CCn1c(=O)[nH]c(=O)c2c(N)c(C(=O)c3ccccc3OC)sc21	.	.	.	3.7	.	.	.
CCc1ccc(S(=O)(=O)NCCc2csc(-c3ccccc3)n2)s1	.	.	.	-3.4	.	.	.
COc1ccc(-c2csc(/C(C#N)=C\c3ccc(O)c([N+](=O)[O-])c3)n2)cc1OC	/	/	/	.	/	/	/
O=C(O)CCNS(=O)(=O)c1ccc2ccccc2c1	.	.	.	.	.	.	/
CCn1ncc(C2=NOC(C(=O)NCc3ccc(OC)cc3)C2)c1C (centres undefined)	.	.	.	/	.	.	/
CN(C)c1ccc(/C=c2\sc3n(c2=O)CCCN=3)cc1	.	.	.	-4.42	.	.	0.0544
CC1CCCN(S(=O)(=O)c2ccc(S(=O)(=O)NC(C)c3cccs3)cc2)C1 (centres undefined)	.	.	.	.	.	.	/
CSc1nc2ccc(S(=O)(=O)NC3CCCCC3)cc2s1	.	.	.	-2.4	.	.	?
